# This is a sample that favours compounds with a hit; in the whole collection about 3.7% have one here.
# RBBP9 inh – blocks human serine hydrolase RBBP9; recombinant RBBP9, FP-Rh probe fluorescence polarization; inhibition, % at 7.94 µM; actives 0.2% (n = 220,000);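 active = inhibition above the campaign mean of all tested compounds plus 3 SD, cut at about 14% in these data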
#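 Assay system: recombinant human RBBP9; Reagent: Serine-hydrolase probe FP-Rh, 375 nM pre-mixing; Doses: 7.94 µM single dose, 0.794% DMSO; Incubation: 30 min then 45 min, 25 °C; Detection: fluorescence polarization (mP), excitation 525 nm, emission 598 nm; Evaluation: percent inhibition from mP, scaled between DMSO and no-protein wells.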
# 14-3-3 Bad PPI – disrupts binding of bovine 14-3-3 zeta to phospho-Bad peptide; P63103; TR-FRET 14-3-3zeta/Dy647-pBad peptide displacement, 1 h; inhibition, % at 21.7 µM; actives 0.71% (n = 220,000);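 active = inhibition above about 70%, limit read from the data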
# Target sequence (P63103 whole entry, looked up): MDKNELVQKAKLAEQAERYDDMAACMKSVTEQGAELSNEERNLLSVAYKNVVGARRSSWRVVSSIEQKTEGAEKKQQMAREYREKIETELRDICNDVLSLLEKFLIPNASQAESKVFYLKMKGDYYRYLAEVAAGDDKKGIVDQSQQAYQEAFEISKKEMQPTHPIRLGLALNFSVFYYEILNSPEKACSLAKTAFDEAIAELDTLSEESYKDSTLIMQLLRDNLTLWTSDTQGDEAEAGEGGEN
# EBV gp42 inh – blocks Epstein-Barr virus glycoprotein 42 binding; Q1HVG2; Fluorescence polarization binding assay, mP read-out; inhibition, % (tested at 21.74 µM); actives 0.42% (n = 220,000); in the data active = inhibition above about 50%
# Target sequence (Q1HVG2 whole entry, looked up): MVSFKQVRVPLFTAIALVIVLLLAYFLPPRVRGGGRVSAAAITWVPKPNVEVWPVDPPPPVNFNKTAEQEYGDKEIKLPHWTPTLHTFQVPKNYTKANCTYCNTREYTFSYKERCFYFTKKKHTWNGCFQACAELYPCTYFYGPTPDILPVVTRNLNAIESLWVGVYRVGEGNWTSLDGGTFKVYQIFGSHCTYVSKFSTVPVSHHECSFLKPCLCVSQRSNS
# WT yeast gro inh – growth inhibition of WT yeast, mitochondrial fusion screen. mitochondrial fusion phenotypic screen, WT strain. inhibition, % at 10 µM. actives 2.1% (n = 190,000); in the data active = inhibition above about 58%; tested in S. cerevisiae
# NCF1 inh – blocks human p47phox regulatory protein of NADPH oxidases; p47phox/p22phox peptide binding, fluorescence polarization, 2 h; inhibition, % at 24.7 µM; actives 0.53% (n = 220,000)
# eIF4E 4G PPI – blocks eIF4E binding to eIF4G. TR-FRET eIF4E-eIF4GI(517-606) binding, 2 h. P63073+Q04637. inhibition, % at 21.7 µM. actives 0.37% (n = 220,000)
# A number is an active result; - = inactive; . = not tested or not shown; + = active, no number; ! = not active in a repeat; [ ] = dose if it differs, or a comment.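 The calls were made as follows, unless noted: active = inhibition above about 30% (limit read from the data); inactive = the rest.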
SMILES,RBBP9 inh,14-3-3 Bad PPI,EBV gp42 inh,WT yeast gro inh,NCF1 inh,eIF4E 4G PPI
COc1ccc(-n2c(O)c(/C=N/NS(=O)(=O)c3cccc([N+](=O)[O-])c3)c3ccccc3c2=O)cc1OC,-,-,-,-,-,-
S=C(c1cn(CCOc2ccccc2)c2ccccc12)N1CCCC1,-,-,-,70.5,-,-
O=[N+]([O-])c1ccc(-c2ccc(/C=N/Nc3nc(N4CCCC4)nc(N4CCCC4)n3)o2)cc1,-,-,-,-,-,-
COC(=O)CC1C(=O)NCCN1C(=S)NC(=O)c1sc2ccccc2c1Cl (configuration not stated),-,-,-,-,-,-
O=C(CSc1ncnc2nc[nH]c12)Nc1nnc(SCc2ccc(Cl)c(Cl)c2)s1,-,-,-,-,-,-
CC1CCc2sc3nc(NCc4ccco4)n4ncnc4c3c2C1 (configuration not stated),-,-,-,82,-,-
CCCc1cc(=O)n2[nH]cnc2n1,-,-,-,-,32,-
Cc1cc(C)nc(N2CCC(C(=O)NCCc3ccc(F)cc3)CC2)n1,-,-,-,69,-,-
COc1ccc(Cc2nc3ccc(S(=O)(=O)N4CCOCC4)cc3[nH]2)cc1OC,-,-,-,-,-,-
O=C(c1ccccc1Cl)N1N=C(c2ccc(Br)cc2)CC1c1nc2ccccc2[nH]1 (configuration not stated),-,-,-,73.5,-,-
COCCN=c1scc(-c2cc(OC)ccc2OC)n1/N=C/c1c[nH]c2ccccc12,-,-,-,58.1,-,-
COc1ccc(C(=O)C[n+]2cn(C(F)F)c3ccccc32)c(F)c1,-,-,-,70.2,-,-
O=c1[nH]c(-[n+]2ccccc2)c(/C=N/NC([S-])=Nc2ccccc2)s1,-,-,-,.,-,-
S=C(Nc1ccccn1)NC1CCCCC1,-,-,-,.,-,94.3
CCOC(=O)C(C)C1(O)c2ccccc2-c2ncccc21 (configuration not stated),-,-,-,-,-,-
CC(=O)N(C)c1ccc(NC(=O)Nc2ccc(C)c(C)c2)cc1,-,-,-,-,-,-
Cc1ccsc1/C=N/Nc1nc(=O)[nH]nc1C,-,-,-,69.6,-,-
O=C(Nc1cc(C(F)(F)F)ccc1N1CCOCC1)c1c(F)c(F)c(F)c(F)c1F,-,-,-,-,-,-
O=C(N/N=C/c1cn(-c2cccs2)nc1-c1ccccc1)c1ccccc1O,-,-,-,60.1,-,-
CC(C)COC(=O)CCn1[nH]c(=O)c2ccccc2c1=O,-,-,-,-,-,-
O=C(NC(=S)Nc1ccc(CN2CCCCC2)cc1)c1cccc(OCc2ccccc2)c1,-,-,-,71.7,-,-
C=CCN1C=C2C(=O)C(C)(OC(=O)CC)C(=O)C=C2C=C1CCCC (configuration not stated),.,-,-,.,-,97
O=C(O)c1cc(C(=O)O)cc(-c2ccc(/C=c3/sc4nc5ccccc5n4c3=O)o2)c1,-,-,-,-,-,-
C1CCC(n2nnnc2CN2CCCC2)CC1,-,-,-,-,-,-
O=c1/c(=C\c2cc([N+](=O)[O-])cc([N+](=O)[O-])c2O)sc2nc3ccccc3n12,-,75,-,-,-,30
SMILES,RBBP9 inh,14-3-3 Bad PPI,EBV gp42 inh,WT yeast gro inh,NCF1 inh,eIF4E 4G PPI
Cc1cccc(C(=O)NC(=S)Nc2ccc(Cc3ccncc3)cc2)c1,-,-,-,60.6,-,-
CCCc1sc(N/N=C/c2ccccn2)nc1-c1ccc(Br)cc1,-,-,-,64.8,-,-
O=C1NC(=O)/C(=C/c2cccc([N+](=O)[O-])c2)N1,-,-,-,.,-,-
COc1ccccc1-c1ccc(SCc2cccc(C)c2)nn1,-,-,-,68,-,-
CCOC(=O)COc1cccc2c(=O)n(CC(=O)NCc3ccccc3)ccc12,-,-,-,.,-,-
Cc1ccc(-n2c(O)cnc2Nc2nc(C)cc(C)n2)cc1,-,-,-,-,-,-
CC1=Nc2ccccc2/C1=C\c1nc(-c2ccc(F)cc2)oc1O,-,-,138,-,-,-
N=c1c2c(n(Cc3ccc(Cl)cc3)c3c1CCC3)CCC2,-,-,-,62.3,-,-
C#C[C@]1(O)CC[C@H]2[C@@H]3CCc4cc(OC5CCCC5)ccc4[C@H]3CC[C@@]21C,-,-,-,95.5,-,-
CCOC(=O)COc1ccccc1/C=C\[N+](=O)[O-],-,-,-,68.6,-,-
Oc1ccccc1C(Nc1nccs1)c1ccc2cccnc2c1O (configuration not stated),-,-,-,.,-,-
COc1ccc(S(=O)(=O)N2CCNC(=O)C2)cc1Br,-,-,-,-,-,-
CC(CC(=O)O)CC(=O)Nc1nncs1 (configuration not stated),-,-,-,.,-,-
CCc1ccc[n+](-c2[nH]c(=O)sc2/C=N/NC([S-])=Nc2ccccc2)c1,-,-,66.0,-,-,-
Nc1cc(C(=O)O)ccc1Nc1ccc(F)c(F)c1,-,-,-,-,30,-
O=C(NNc1ccc(Cl)cc1)c1cccs1,-,-,-,.,-,-
CCOC(=O)C1(Cc2cccc(OC)c2)CCCN(Cc2cc(C(C)C)n[nH]2)C1 (configuration not stated),-,-,-,-,-,-
CC(C)(C)C1CCC(OCC(O)CN2CCN(c3ccccc3)CC2)CC1 (configuration not stated),-,75,-,-,-,-
CC1CCC(C(C)C)C(OCC(O)CN2CCOCC2)C1 (configuration not stated),-,-,-,.,-,-
O=[N+]([O-])c1cccnc1N1CCC(c2cc(-c3cccc(C(F)(F)F)c3)n[nH]2)CC1,-,-,-,77.7,-,-
Cn1c(=O)c(NC2CCCCC2)c2c3c(cccc31)C(=O)c1ccccc1-2,-,-,139.3,58.5,-,-
CCC(=O)Nc1ccc(-c2nnc(SCc3ccc(C(=O)Nc4nccs4)cc3)n2CC)cc1,-,-,-,60,-,-
COc1cc(C2NC(=O)NC3=C2C(=O)OC3)cc(OC)c1OC (configuration not stated),-,-,-,.,-,-
COc1ccc2c3c(cccc13)NN=C2C,15,.,.,.,.,.
CC(=O)Nc1ccc(Nc2c3c4c(cccc4n(C)c2=O)C(=O)c2ccccc2-3)cc1,-,-,140.5,-,-,-
SMILES,RBBP9 inh,14-3-3 Bad PPI,EBV gp42 inh,WT yeast gro inh,NCF1 inh,eIF4E 4G PPI
Nc1cc(C(F)(F)F)ccc1-n1cccc1,-,-,-,-,-,-
CSc1ccccc1C(=O)N1CCN(c2cccc(Cl)c2)CC1,-,-,-,-,-,-
COC(=O)C1=NN(c2ccccc2OC)C2C(=O)N(c3ccccc3OC)C(=O)C12 (configuration not stated),-,-,-,-,-,-
COc1ccc2c(c1)nc(NCCCO)n2Cc1ccccc1,-,-,-,.,-,-
CCc1nn2c(=O)cc(COc3ccc(/C=C4\C(=N)N5N=C(C)SC5=NC4=O)cc3)nc2s1,-,-,73,-,-,-
COC(=O)c1ccc(Nc2cc(C)nc3ccc(C)cc23)cc1,-,-,-,.,-,-
